Measured values pooled from the literature.
Protocols differ between the studies behind these lines.
MMP13: Collagenase 3 (MMP13, Homo sapiens, UniProt P45452)
ADRB3: Beta-3 adrenergic receptor (ADRB3, Homo sapiens, UniProt P13945)

| SMILES | target | observed | action | method | concentration | inhibition |
| --- | --- | --- | --- | --- | --- | --- |
| N=C(N)c1ccc2cc(OC(=O)c3ccc(N=C(N)N)cc3)ccc2c1 | MMP13 | enzyme activity | inhibitor | – | 10 µM | 75% |
| O=C(Nc1cccnn1)N1CCN([C@@H]2CCOc3cc(C(F)(F)F)ccc32)CC1 | ADRB3 | cell-free assay | – | – | 20 µM | -4% |
| COc1ccc(S(=O)(=O)N2CCCCC2)cc1C | Thyrotropin-releasing hormone receptor (TRHR, Homo sapiens, UniProt P34981) | ligand displacement | – | radioligand | 10 µM | < 30% |
| CN(CCN1CCC(OC(=O)Nc2ccccc2-c2ccccc2)CC1)C(=O)c1ccc(CN2CCC(C(N)=O)CC2)cc1 | Progesterone receptor (PGR, Homo sapiens, UniProt P06401) | ligand displacement | – | radioligand | 1 µM | 0% |
| C#Cc1n[nH]c2c(-c3cn([C@@H](C)c4ccccn4)c(=O)[nH]c3=O)cc(F)cc12 | Serine/threonine-protein kinase Sgk1 (SGK1, Homo sapiens, UniProt O00141) | enzyme activity | inhibitor | – | 0.1 µM | -0.7% |
| c1ccc(C(NCCNC(c2ccccc2)c2ccccc2)c2ccccc2)cc1 | ADRB3 | cell-free assay | – | – | 10 µM | 59% |
| COc1cc(Nc2ncc(F)c(Nc3ccc4c(n3)NC(=O)C(C)(C)O4)n2)cc(OC)c1OC | Calcium/calmodulin-dependent protein kinase type II subunit gamma (CAMK2G, Homo sapiens, UniProt Q13555) | binding | – | competition with immobilised ligand | 10 µM | 47% |
| C[C@H](C(=O)N[C@H]1COc2ccccc2[C@@H]1S(C)(=O)=O)c1ccc(F)cc1 | Adenosine receptor A2b (ADORA2B, Homo sapiens, UniProt P29275) | cell-free assay | – | – | 10 µM | 9% |
| CC(C)C[C@H](NC(=O)[C@H](Cc1ccccc1)NC(=O)c1cnccn1)B(O)O | Lysosomal Pro-X carboxypeptidase (PRCP, Homo sapiens, UniProt P42785) | enzyme activity | inhibitor | – | 33 µM | 77.9% |
| O=C(NC[C@H](O)CO)[C@@H]1C[C@H](c2ccccc2)CCN1 (mixture of isomers) | ADRB3 | ligand displacement | – | radioligand | 10 µM | -11.2% |
| C#Cc1n[nH]c2c(-c3cn([C@@H](C)c4ccccc4)c(=O)[nH]c3=O)cc(F)cc12 | Dual specificity protein kinase CLK2 (CLK2, Homo sapiens, UniProt P49760) | enzyme activity | inhibitor | – | 0.1 µM | 3.8% |
| COCc1c(-c2cc3cc(C)cc(OC)c3s2)c2c(N)ncnn2c1CN1CCNC(=O)C1 | ADRB3 | ligand displacement | – | radioligand | 10 µM | 9% |
| COc1ccc2[nH]c(C(O)c3ccc(Cl)cc3)c(CCNC(C)=O)c2c1 (centres unmarked) | Calmodulin-1 (CALM1, Homo sapiens, UniProt P0DP23) | enzyme activity | inhibitor | – | 50 µM | 40 to 50% |
| CN(C)C(=O)COC(=O)Cc1ccc(OC(=O)c2ccc(NC(=N)N)cc2)cc1 | MMP13 | enzyme activity | inhibitor | – | 10 µM | 24% |
